Laboratory results as given in ChEMBL document CHEMBL1122650, “Synthesis and central nervous system properties of 2-[(alkoxycarbonyl)amino]-4(5)-phenyl-2-imidazolines” (J Med Chem, 1984).
Activity calls are given as the source filed them. The rule behind the calls is not given here.

What was measured:
[1] = Lethal dose in mouse, in groups of ten; type: toxicity, organism-based; settings: in vivo
[2] = organism: Mus musculus; test: Compound was evaluated for maximal electroshock antagonism (MES) against mice; type: functional
Method in brief: (§1)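 Male HLa (ICR) BR mice, groups of eight to ten, dosed ip (aqueous solution) 15 min before transcorneal electroshock (50 mA, 0.2 s). End point: abolition of tonic hind-limb extension; quantal ED50 by Litchfield-Wilcoxon.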

[3] = organism: Mus musculus; test: Mouse behavior activity was determined; Depressant; type: functional, organism-based
Method in brief: (§2)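 Male Simonsen (ICR) fBR mice, 18-24 g, groups of three, given 3, 10, 30, 100, 300 or 1000 mg/kg ip as aqueous solution and observed for behavioral profile; deaths followed up to 7 days.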

[4] = organism: Mus musculus; test: Righting ability was determined in mice before rapid rolling (unaroused); type: functional
Method in brief: (§3)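 Male Simonsen (ICR) fBR mice, 18-24 g, groups of ten, dosed with aqueous compound. Righting ability checked before (unaroused) and after (aroused) rapid rolling in the hand; ED50 by Litchfield-Wilcoxon method.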

[5] = HPLC capacity factor (k'); type: ADME
[6] = organism: Rattus norvegicus; test: Inhibition of the NE [3H]Norepinephrine uptake by rat brain slices In vitro; type: functional
[7] = organism: Mus musculus; test: (§4) Inhibition of radioactive NE [3H]norepinephrine uptake into mouse heart; type: functional
Method in brief: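 Mice dosed ip (aqueous solution) before iv [3H]NE; hearts removed 3 h after label, washed, weighed, dissolved in Protosol and counted as dpm per mg tissue. Dose-response from linear regression.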

[8] = organism: Mus musculus; test: Evaluated for antagonism of reserpine induced hypothermia; type: functional
Method in brief: (§5)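 Male HLa (ICR) BR mice, 18-24 g, in groups of eight; reserpine 5 mg/kg ip given 2 h before oral test compound as aqueous solution. Rectal temperature taken hourly; 1-4-h hypothermia assessed by analysis of variance.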

[9] = organism: Rattus norvegicus; test: Inhibition of the 5-HT [14C]5-HT) uptake by rat brain slices In vitro; type: functional
Method in brief: (§6)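 Rat cerebral cortex slices, 5 mg tissue per mL Krebs-Henseleit buffer, incubated at 37 °C with [3H]NE or [14C]5-HT; blanks at 4 °C, undosed controls. Stopped after 20 min by filtration; slice radioactivity counted; IC50 from linear regression of uptake inhibition.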

[10] = tested on: Mus musculus; test: Reserpine hypothermia antagonism in mouse administered perorally with 5 mg/kg of reserpine 2 hour prior to test compound administration; type: functional; settings: route oral
[11] = organism: Mus musculus; test: Compound was evaluated for maximal electroshock antagonism (MES) against mice; Inactive; type: functional, organism-based; method in brief: as §1
[12] = tested on: Mus musculus; test: Compound was evaluated in vivo for reserpine hypothermia after oral administration in mouse. Minimum active dose was reported, with the percent reversal at 10 mg/kg; I=inactive; type: functional, organism-based; parameters: dose 10 mg/kg; method in brief: as §5
[13] = organism: Mus musculus; test: Compound was evaluated for maximal electroshock antagonism (MES) against mice; I=inactive; type: functional, organism-based; method in brief: as §1
[14] = organism: Mus musculus; test: Mouse behavior activity was determined; Dwk=Depressant (Weak); type: functional, organism-based; method in brief: as §2
[15] = organism: Mus musculus; test: Compound was evaluated for antagonism of reserpine induced hypothermia; I=inactive; type: functional, organism-based; method in brief: as §5
[16] = organism: Mus musculus; test: Compound was evaluated for maximal electroshock antagonism (MES) against mice (values in parentheses indicates 95% confidence limits); type: functional
Method in brief: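 Male HLa (ICR) BR mice, groups of eight to ten, given compound ip as aqueous solution 15 min before transcorneal electroshock (50 mA, 0.2 s). End point was abolition of tonic hind-limb extension; quantal ED50 derived by Litchfield-Wilcoxon.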

[17] = Compound was evaluated for lethal dose in mouse in groups of ten (values in parentheses indicates 95% confidence limits); type: toxicity, organism-based; settings: in vivo
[18] = organism: Mus musculus; test: Compound was evaluated for antagonism of reserpine induced hypothermia; I = inactive; type: functional, organism-based; method in brief: as §5
[19] = organism: Mus musculus; test: Mouse behavior activity was determined; ST= Stimulant, D = Depressant; type: functional, organism-based; method in brief: as §2
[20] = target: Norepinephrine transporter (Rattus norvegicus, UniProt Q9WTR4); test: (§7) Inhibition of the NE [3H]norepinephrine uptake by rat brain slices In vitro; type: tissue-based
Method in brief: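 Rat cerebral cortex slices at 5 mg tissue/mL Krebs-Henseleit buffer, incubated at 37 °C; blanks incubated at 4 °C, controls without drug. After 20 min, incubation stopped by filtration and tissue radioactivity measured. IC50 taken from linear regression of uptake inhibition.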

[21] = organism: Mus musculus; test: Mouse behavior activity was determined; ST = Stimulant(Weak); type: functional, organism-based
Method in brief: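 Male Simonsen (ICR) fBR mice (18-24 g) given 3, 10, 30, 100, 300 or 1000 mg/kg ip as aqueous solution and observed for behaviour in groups of three.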

[22] = organism: Mus musculus; test: as §4; type: functional; remark: listed apart in the source
Method in brief: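 Mice received compound ip before iv [3H]NE. At 3 h after [3H]NE, hearts were removed, washed, weighed, dissolved in Protosol and counted as dpm per mg tissue. Dose-response curves derived by linear regression.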

[23] = tested on: Mus musculus; test: Compound was evaluated in vivo for reserpine hypothermia after oral administration in mouse. Minimum active dose was reported, with the percent reversal at 10 mg/kg in parenthesis.; type: functional
Method in brief: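 Male HLa (ICR) BR mice (18-24 g), groups of eight, dosed ip with 5 mg/kg reserpine 2 h before oral test compound given as aqueous solution. Rectal temperature measured hourly; 1-4-h thermia assessed by analysis of variance.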

[24] = organism: Mus musculus; test: Righting ability was determined in mice after rapid rolling (aroused); type: functional; method in brief: as §3
[25] = organism: Mus musculus; test: Righting ability was determined in mice before rapid rolling (unaroused);; type: functional; method in brief: as §3
[26] = organism: Mus musculus; test: Mouse behavior activity was determined; D=-Depressant.; type: functional, organism-based; method in brief: as §2
[27] = organism: Mus musculus; test: Mouse behavior activity was determined;S= Stimulant Weak.; type: functional, organism-based
[28] = organism: Mus musculus; test: Compound was evaluated for antagonism of reserpine induced hypothermia; Inactive.; type: functional, organism-based; method in brief: as §5
[29] = organism: Mus musculus; test: Mouse behavior activity was determined; Dwk= Depressant Weak.; type: functional, organism-based; method in brief: as §2
[30] = tested on: Mus musculus; test: Compound was evaluated in vivo for reserpine hypothermia after oral administration in mouse Minimum active dose was reported; Inactive; type: functional, organism-based; method in brief: as §5
[31] = organism: Mus musculus; test: Mouse behavior activity was determined; Stimulant-Depressant Weak; type: functional, organism-based; method in brief: as §2
[32] = organism: Mus musculus; test: Evaluated for antagonism of reserpine induced hypothermia;I= Inactive; type: functional, organism-based; method in brief: as §5
[33] = organism: Mus musculus; test: Mouse behavior activity was determined; D=Depressant; type: functional, organism-based; method in brief: as §2
[34] = organism: Mus musculus; test: Righting ability was determined in mice […] rapid rolling (aroused); type: functional; method in brief: as §3
[35] = organism: Mus musculus; test: Mouse behavior activity was determined; Depressant.; type: functional, organism-based; method in brief: as §2
[36] = tested on: Mus musculus; test: Compound was evaluated in vivo for reserpine hypothermia after oral administration in mouse. Minimum active dose was reported,; type: functional; method in brief: as §5
[37] = organism: Mus musculus; test: Mouse behavior activity was determined; Depressant-Stimulant; type: functional, organism-based; method in brief: as §2
[38] = organism: Rattus norvegicus; test: as §7; type: functional
[39] = organism: Rattus norvegicus; test: Inhibition of the 5-HT [14C]5-HT uptake by rat brain slices In vitro; type: functional; method in brief: as §6
[40] = tested on: Mus musculus; test: Mouse behavior activity was determined; I=inactive at a dose of 50 mg/Kg; type: functional, organism-based

Sequence of Norepinephrine transporter (Q9WTR4 whole entry): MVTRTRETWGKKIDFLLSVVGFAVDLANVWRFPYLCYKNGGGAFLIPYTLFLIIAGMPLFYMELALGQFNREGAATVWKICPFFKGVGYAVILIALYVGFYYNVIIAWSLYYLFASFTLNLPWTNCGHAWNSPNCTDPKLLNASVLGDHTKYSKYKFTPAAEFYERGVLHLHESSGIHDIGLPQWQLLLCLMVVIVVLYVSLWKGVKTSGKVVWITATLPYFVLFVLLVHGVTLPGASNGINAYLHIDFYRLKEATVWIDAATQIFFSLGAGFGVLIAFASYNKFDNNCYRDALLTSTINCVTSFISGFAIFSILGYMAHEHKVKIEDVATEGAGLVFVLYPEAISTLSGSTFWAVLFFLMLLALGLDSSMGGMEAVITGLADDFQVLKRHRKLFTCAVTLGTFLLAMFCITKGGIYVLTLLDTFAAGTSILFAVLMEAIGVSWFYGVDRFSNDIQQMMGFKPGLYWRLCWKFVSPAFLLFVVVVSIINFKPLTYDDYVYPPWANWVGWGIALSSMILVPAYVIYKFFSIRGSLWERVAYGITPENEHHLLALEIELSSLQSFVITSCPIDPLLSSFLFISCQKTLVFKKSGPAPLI

With COC(=O)NC1=NC2(CCc3ccccc32)CN1 (configuration not stated) the LD50 [1] was 700 mg/kg, the ED50 [2] was 75 mg/kg and the Mouse behavior activity [3] was “Depressant”. For the same molecule, the Loss of righting reflex [4] was 200 mg/kg and the “Log k'” value [5] was 0.3.

For NC1=NC(c2c(Cl)cccc2Cl)CN1 (configuration not stated), the LD50 [1] was 70 mg/kg, the IC50 [6] was 100 nM and the ED50 [7] was 6.5 mg/kg. The HYPO [8] was less than 0.5 mg/kg, the IC50 [9] was 7800 nM and the Reserpine hypothermia [10] was 0.15 mg/kg. The ED50 [11] was “inactive”.

For COC(=O)NC1=NC(c2ccc(OC(C)=O)cc2)CN1C (configuration not stated), the LD50 [1] was 700 mg/kg, the ED50 [12] was “inactive” and the ED50 [13] was “inactive”. For the same molecule, the “Log k'” value [5] was 0.2, the Mouse behavior activity [14] was “Depressant - weak” and the HYPO [15] was “inactive”.

In the case of O=C1NC(=O)C(c2ccccc2)(c2ccccc2)N1 [PHENYTOIN], the ED50 [16] is reported as 6 mg/kg, the LD50 [17] is reported as 700 mg/kg and the HYPO [18] is reported as “inactive”. For the same molecule, the Mouse behavior activity [19] was “Stimulant”.

With CN(C)CCC=C1c2ccccc2CCc2ccccc21 [AMITRIPTYLINE] the IC50 [20] was 2500 nM, the ED50 [16] was 14 mg/kg and the Mouse behavior activity [21] was “Partial stimulant”. The LD50 [17] was 70 mg/kg, the ED50 [22] was 4.4 mg/kg and the HYPO [8] was less than 0.5 mg/kg. It also gave an ED50 [23] of 8 mg/kg and a Reserpine hypothermia [10] of 0.15 mg/kg.

Work on COC(=O)NC1=NC(c2ccccc2C)CN1 (configuration not stated) yielded an LD50 [1] of 300 mg/kg, a Loss of righting reflex [24] of 172 mg/kg and an ED50 [2] of 55 mg/kg. For the same molecule, the HYPO [8] was greater than 20 mg/kg, the Loss of righting reflex [25] was 144 mg/kg and the “Log k'” value [5] was 0.16. The Mouse behavior activity [26] was “Depressant”.

In the case of COC(=O)NC1=NC(c2ccc(Cl)cc2)CN1 (configuration not stated), the LD50 [1] is reported as 500 mg/kg, the ED50 [2] is reported as roughly 200 mg/kg and the Mouse behavior activity [27] is reported as “Stimulant weak”. The “Log k'” value [5] was 0.31.

For CCCCCCOC(=O)NC1=NC(c2ccc(Cl)cc2)CN1 (configuration not stated), the LD50 [1] was 200 mg/kg, the HYPO [28] was “inactive” and the “Log k'” value [5] was 2.18. For the same molecule, the Mouse behavior activity [29] was “Depressant - weak”, the ED50 [30] was “inactive” and the ED50 [11] was “inactive”.

In the case of CCOC(=O)NC1=NC(c2ccc(O)cc2)CN1C(C)C (configuration not stated), the LD50 [1] is reported as 200 mg/kg, the Mouse behavior activity [31] is reported as “Stimulant-Depressant Weak” and the HYPO [32] is reported as “inactive”. The “Log k'” value [5] was 0.7 and the ED50 [11] was “inactive”.

With COC(=O)NC1=NC(c2ccccc2SC)CN1C (configuration not stated) the LD50 [1] was 200 mg/kg, the Loss of righting reflex [4] was 70 mg/kg and the HYPO [32] was “inactive”. For the same molecule, the “Log k'” value [5] was 0.63, the Mouse behavior activity [33] was “Depressant” and the ED50 [11] was “inactive”.

Molecule COC(=O)NC1=NC(c2ccccc2Cl)CN1C (configuration not stated) has an LD50 [1] of 238 mg/kg, a Loss of righting reflex [34] of 92 mg/kg and an ED50 [2] of 28 mg/kg. The Loss of righting reflex [4] was 49 mg/kg, the Mouse behavior activity [35] was “Depressant” and the “Log k'” value [5] was 0.51.

With COC(=O)NC1=NC(c2cccc(Cl)c2Cl)CN1C (configuration not stated) the ED50 [2] was 30 mg/kg, the ED50 [36] was 23 mg/kg and the “Log k'” value [5] was 0.91.

For CC(C)OC(=O)NC1=NC(c2ccccc2Cl)CN1C (configuration not stated), the LD50 [1] was 700 mg/kg, the Loss of righting reflex [34] was 67 mg/kg and the ED50 [2] was 35 mg/kg. For the same molecule, the Loss of righting reflex [4] was 46 mg/kg, the Mouse behavior activity [37] was “Depressant-Stimulant” and the “Log k'” value [5] was 1.08.

CN1CC(c2ccccc2Cl)N=C1N (configuration not stated) showed an IC50 [38] of 500 nM, an ED50 [7] of 18.3 mg/kg and an HYPO [8] of less than 0.5 mg/kg. It also gave an IC50 [39] of 30000 nM and a Reserpine hypothermia [10] of 0.15 mg/kg.

For COC(=O)NC1=NC(c2ccc(O)c(O)c2)CN1 (configuration not stated), the LD50 [17] was greater than 1000 mg/kg, the HYPO [8] was greater than 20 mg/kg and the Mouse behavior activity [40] was “inactive”. The “Log k'” value [5] was -1.51.
